Experimental findings from ChEMBL document CHEMBL1144197, “Synthesis of 5-(1-H or 1-alkyl-5-oxopyrrolidin-3-yl)-8-hydroxy-[1,6]-naphthyridine-7-carboxamide inhibitors of HIV-1 integrase” (Bioorg Med Chem Lett, 2008) are described below.

pIC50: −log10 of the molar value.

Data set [1] concerns Human immunodeficiency virus 1. The data set is described as follows: Antiviral activity against HIV1 3b in human MT4 cells assessed as decrease in HIV1 p24 core antigen in presence of 50% normal human serum.
Data set [2] has as its target Human immunodeficiency virus type 1 integrase (Human immunodeficiency virus 1, UniProt Q7ZJM1). The data set is described as follows: Inhibition of recombinant HIV1 integrase strand transfer activity using immobilized DNA substrate. The method in brief: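 Recombinant HIV integrase (100 nM) preassembled on immobilized oligonucleotides, with 0.5 nM DNA, in a strand transfer read-out. Values are means of at least two experiments. The lower limit of accuracy is about 5 nM, with SD approximately twofold.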

A short description of data set [3]: Protein binding in human plasma at pH 7.4. It is filed as ADME, cell-free. As to conditions: read-out: PPB (converted). The method in brief:
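Binding to human plasma (primarily albumin) measured by HPLC with UV detection, in pH 7.4 buffer at room temperature. Each value is the average of three determinations.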

Data set [4] deals with Human immunodeficiency virus 1. The data set is described as follows: Antiviral activity against HIV1 3b in human MT4 cells assessed as decrease in HIV1 p24 core antigen in presence of 10% fetal bovine serum. It is filed as functional. The method in brief: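 HIV-1 IIIb replication in MT-4 human T-lymphoid cells, cultured with 10% FBS across increasing inhibitor concentrations. Read-out is the decrease in p24 core antigen. IC95 is the concentration giving 95% inhibition of viral growth relative to control.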

Data set [5] can be described thus: Partition coefficient, log P at pH 7.4. As to conditions: octanol/water. It is filed as physicochemical. Put shortly: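 A methanol solution of compound is partitioned between octanol and pH 7.4 KH2PO4/NaOH aqueous buffer, and both layers are quantified by HPLC-UV. Log P = log[(octanol area × octanol dilution)/(buffer area × buffer dilution)].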
Data set [6] can be described thus: Half life in rat at 2 mg/kg, iv. It is filed as ADME, organism-based. More on the design: dose 2 mg/kg, route intravenous. As to conditions: in vivo. The method in brief: (§1)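 Intravenous dosing in DMSO at 2 mg/kg.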
A short description of data set [7]: Oral bioavailability in rat at 10 mg/kg. The data set is classed as ADME, organism-based. As to conditions: in vivo. Put shortly: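 Oral dosing in 1% methylcellulose at 10 mg/kg.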
A short description of data set [8]: Clearance in rat at 2 mg/kg, iv. It is filed as ADME, organism-based. More on the design: dose 2 mg/kg, route intravenous. As to conditions: in vivo. Put shortly: as §1

Chain of Human immunodeficiency virus type 1 integrase (Q7ZJM1 whole entry): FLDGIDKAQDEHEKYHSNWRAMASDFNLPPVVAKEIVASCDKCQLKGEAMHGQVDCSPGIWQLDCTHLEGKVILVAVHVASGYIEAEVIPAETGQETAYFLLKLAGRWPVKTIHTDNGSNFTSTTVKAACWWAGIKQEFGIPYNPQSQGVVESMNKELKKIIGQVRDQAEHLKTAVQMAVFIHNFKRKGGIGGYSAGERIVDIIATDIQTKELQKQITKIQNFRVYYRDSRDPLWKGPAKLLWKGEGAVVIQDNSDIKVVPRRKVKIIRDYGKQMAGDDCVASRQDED

Consider `CCN1CC(c2nc(C(=O)NCc3ccc(F)cc3)c(O)c3ncccc23)CC1=O` (stereo not given), for which, in data set [1], the “Antiviral potency (p24 reduction)” value was found to be 125 nM. Moreover, in data set [2], the negative logarithm of the IC50 (pIC50) was 7.85. Moreover, the fraction unbound in data set [3] was 0.011. Also, in data set [4], the IC95 came out at 16 nM. The same compound displayed a logD in data set [5] of 2.7.
In data set [6], `CN1CC(c2nc(C(=O)NCc3ccc(F)cc3)c([O-])c3ncccc23)CC1=O.[Na+]` (stereo not given) had a half-life of 1.3 h. For the same compound, the bioavailability in data set [7] was 65%. The compound further showed a clearance in data set [8] of 2.5 mL/min/kg.
Turning to `CC(C)N1CC(c2nc(C(=O)NCc3ccc(F)cc3)c(O)c3ncccc23)CC1=O` (stereo not given), in data set [1], the “Antiviral potency (p24 reduction)” value is 125 nM. Besides, the negative-log IC50 (pIC50) in data set [2] was 7.40. Besides, the fraction unbound in data set [3] is 0.022. Also, the 95% effect concentration (IC95) in data set [4] was determined as 31 nM. This compound also gave a pH-dependent lipophilicity (logD) in data set [5] of 2.7.
`O=C(NCc1ccc(F)cc1)c1ncc2cccnc2c1O`: the “Antiviral potency (p24 reduction)” value in data set [1] is given as 5000 nM. Moreover, in data set [3], the fraction unbound was 0.008. For the same compound, the IC95 in data set [4] is recorded as 1250 nM.
Turning to `CN1CC(c2nc(C(=O)NCc3ccc(F)cc3S(C)(=O)=O)c(O)c3ncccc23)CC1=O` (stereo not given), in data set [1], the “Antiviral potency (p24 reduction)” value is on record as 63 nM. In data set [6], this compound showed a half-life of 0.67 h. The bioavailability in data set [7] was 4%. The negative-log IC50 (pIC50) in data set [2] was 6.91. Besides, the fraction unbound in data set [3] was 0.03. The clearance in data set [8] is 17.2 mL/min/kg. Besides, in data set [4], the concentration for an effect of 95% (IC95) is given as 31 nM. The logD in data set [5] came to 1.6.
Take `O=C1CC(c2nc(C(=O)NCc3ccc(F)cc3)c(O)c3ncccc23)CN1` (stereo not given): in data set [1], the “Antiviral potency (p24 reduction)” value is on record as 83 nM. Also, in data set [2], the negative-log IC50 (pIC50) is 7.62. Further, in data set [4], the 95% effect concentration (IC95) is recorded as 42 nM.
Take `CN1CC(c2nc(C(=O)NCc3ccc(F)cc3)c(O)c3ncccc23)CC1=O` (stereo not given): the “Antiviral potency (p24 reduction)” value in data set [1] is given as 125 nM. Besides, in data set [2], the pIC50 is 7.70. Also, the fraction unbound in data set [3] is 0.012. The IC95 in data set [4] was 31 nM. Besides, in data set [5], the logD was 2.3.
Compound `CN(C)C(=O)CN1CC(c2nc(C(=O)NCc3ccc(F)cc3)c([O-])c3ncccc23)CC1=O.[Na+]` (stereo not given) had a half-life in data set [6] of 3.4 h. For the same compound, the bioavailability in data set [7] is 5%. Further, the clearance in data set [8] was found to be 23.4 mL/min/kg.
As to `CN(C)C(=O)CN1CC(c2nc(C(=O)NCc3ccc(F)cc3)c(O)c3ncccc23)CC1=O` (stereo not given), the “Antiviral potency (p24 reduction)” value in data set [1] is recorded as 63 nM. Further, in data set [2], the pIC50 was 7.48. In data set [3], the fraction unbound is 0.052. In addition, the IC95 in data set [4] is given as 31 nM. This compound yielded a logD in data set [5] of 1.8.
With `CCN1CC(c2nc(C(=O)NCc3ccc(F)cc3S(C)(=O)=O)c(O)c3ncccc23)CC1=O` (stereo not given), the “Antiviral potency (p24 reduction)” value in data set [1] worked out at 81 nM. The negative-log IC50 (pIC50) in data set [2] was 7.59. For the same compound, the fraction unbound in data set [3] is 0.04. In addition, the IC95 in data set [4] stood at 38 nM. In data set [5], this compound showed a logD of 1.9.

By pIC50 is commonly meant the negative decadic logarithm of the IC50, by convention in mol/L. In general, IC95 refers to the point of the concentration-response curve where the effect stands at 95%. What is called logD is lipophilicity at a set pH, counting ionised and neutral species. Low values mean lower lipophilicity, high ones higher lipophilicity. Usually half-life stands for how long it takes for the measured level to halve. A high value points to slow decline. For orientation: bioavailability means the share of a dose that reaches the circulation, judged against a reference dose that is usually intravenous. The low end stands for poor availability, the high end for good availability. The clearance is the rate of elimination divided by the concentration. Read a low clearance as inefficient removal.
